Results published in ChEMBL document CHEMBL3351329, “Radiosynthesis and evaluation of an 18F-labeled positron emission tomography (PET) radioligand for metabotropic glutamate receptor subtype 4 (mGlu4)” (J Med Chem, 2014).
Activity calls are given as the source filed them. No cut-off for these calls is given here.

Experiments:
[1] = biological target: Metabotropic glutamate receptor 4 (Rattus norvegicus) (UniProt P31423); test: Displacement of [3H]ML128 from rat mGlu4 receptor expressed in CHO cells at 10 uM after 30 mins by liquid scintillation counting analysis; assay type: cell-based
Method in brief: (§1)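 Whole freshly harvested CHO cells stably expressing rat mGlu4 (G418-selected), 50 000 per tube, incubated with 10 nM [3H]1 plus competitor (0.01 nM–10 μM) 30 min at room temperature. Cells pelleted at 4 °C, washed three times with cold medium, lysed in 0.5% NaOH at 56 °C, then counted by liquid scintillation. Nonspecific binding defined with 10 μM unlabeled 1. Triplicates.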

[2] = biological target: Metabotropic glutamate receptor 1 (Homo sapiens) (UniProt Q13255); test: Activity at human mGlu1 receptor expressed in CHO cells after 45 mins by intracellular inositol phosphates accumulation assay
[3] = biological target: Metabotropic glutamate receptor 4 (Rattus norvegicus, UniProt P31423); test: Displacement of [3H]ML128 from rat mGlu4 receptor expressed in CHO cells after 30 mins by liquid scintillation counting analysis; assay type: cell-based; method in brief: as §1
[4] = biological target: Metabotropic glutamate receptor 8 (Homo sapiens) (UniProt O00222); test: Binding affinity to human mGlu8 receptor
[5] = biological target: Metabotropic glutamate receptor 5 (Homo sapiens) (UniProt P41594); test: Activity at human mGlu5 receptor expressed in CHO cells after 45 mins by intracellular inositol phosphates accumulation assay
[6] = test system: Thalamus (Macaca mulatta); test: Drug uptake in rhesus monkey thalamus at 189 MBq, iv after 20 mins by PET imaging analysis; conditions: in vivo
Cerebellum [7] = test: Drug uptake in Sprague-Dawley rat cerebellum at 37 MBq, iv administered 5 mins post N-(3-(difluoromethoxy)phenyl)-2-picolinamide hydrochloride challenge measured after 20 mins by PET imaging analysis; assay type: ADME, organism-based; conditions: in vivo
Method in brief: (§2)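 Male Sprague–Dawley rats under 1.0–1.5% isoflurane/nitrous oxide received [18F]3 (37 MBq) via tail-vein catheter. Dynamic PET was acquired for 60 min, followed by CT for anatomy and attenuation correction. Regional brain time–activity curves were generated. For blocking, animals were given iv 5 min before tracer either 2·HCl 10 mg/kg in saline with 10% ethanol and 10% Tween20 (n = 4) or MTEP·HCl 10 mg/kg in 0.9% saline (n = 3).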

Striatum [8] = test: Drug uptake in Sprague-Dawley rat striatum at 37 MBq, iv administered 5 mins post MTEP.HCl challenge measured after 20 mins by PET imaging analysis; assay type: ADME, organism-based; conditions: in vivo; method in brief: as §2
Cortex [9] = test: Drug uptake in Sprague-Dawley rat cortex at 37 MBq, iv administered 5 mins post MTEP.HCl challenge measured after 20 mins by PET imaging analysis; assay type: ADME, organism-based; conditions: in vivo; method in brief: as §2
[10] = test system: Hippocampus (Macaca mulatta); test: Drug uptake in rhesus monkey hippocampus at 189 MBq, iv after 3 mins by PET imaging analysis; conditions: in vivo, 0.05 h
Thalamus [11] = test: Drug uptake in Sprague-Dawley rat thalamus at 37 MBq, iv after 20 mins by PET imaging analysis; assay type: ADME, organism-based; conditions: in vivo; method in brief: as §2
[12] = test system: Thalamus (Macaca mulatta); test: Drug uptake in rhesus monkey thalamus at 189 MBq, iv after 3 mins by PET imaging analysis; conditions: in vivo, 0.05 h
Brain [13] = test: Drug uptake in Sprague-Dawley rat whole brain at 37 MBq, iv administered 5 mins post MTEP.HCl challenge measured after 20 mins by PET imaging analysis; assay type: ADME, organism-based; conditions: in vivo; method in brief: as §2
[14] = Drug metabolism in iv dosed rhesus monkey blood after 5 mins; conditions: in vivo
Brain [15] = test: Drug uptake in Sprague-Dawley rat whole brain at 37 MBq, iv after 20 mins by PET imaging analysis; assay type: ADME, organism-based; conditions: in vivo; method in brief: as §2
Cortex [16] = test: Drug uptake in Sprague-Dawley rat cortex at 37 MBq, iv after 20 mins by PET imaging analysis; assay type: ADME, organism-based; conditions: in vivo; method in brief: as §2
Striatum [17] = test: Drug uptake in Sprague-Dawley rat striatum at 37 MBq, iv administered 5 mins post N-(3-(difluoromethoxy)phenyl)-2-picolinamide hydrochloride challenge measured after 20 mins by PET imaging analysis; assay type: ADME, organism-based; conditions: in vivo; method in brief: as §2
[18] = test system: Hippocampus (Macaca mulatta); test: Drug uptake in rhesus monkey hippocampus at 189 MBq, iv after 20 mins by PET imaging analysis; conditions: in vivo
[19] = test system: Cerebellum (Macaca mulatta); test: Drug uptake in rhesus monkey cerebellum at 189 MBq, iv after 20 mins by PET imaging analysis; conditions: in vivo
Cerebellum [20] = test: Drug uptake in Sprague-Dawley rat cerebellum at 37 MBq, iv after 20 mins by PET imaging analysis; assay type: ADME, organism-based; conditions: in vivo; method in brief: as §2
Cerebellum [21] = test: Drug uptake in Sprague-Dawley rat cerebellum at 37 MBq, iv administered 5 mins post MTEP.HCl challenge measured after 20 mins by PET imaging analysis; assay type: ADME, organism-based; conditions: in vivo; method in brief: as §2
Hippocampus [22] = test: Drug uptake in Sprague-Dawley rat hippocampus at 37 MBq, iv administered 5 mins post N-(3-(difluoromethoxy)phenyl)-2-picolinamide hydrochloride challenge measured after 20 mins by PET imaging analysis; assay type: ADME, organism-based; conditions: in vivo; method in brief: as §2
Striatum [23] = test: Drug uptake in Sprague-Dawley rat striatum at 37 MBq, iv after 20 mins by PET imaging analysis; assay type: ADME, organism-based; conditions: in vivo; method in brief: as §2
Thalamus [24] = test: Drug uptake in Sprague-Dawley rat thalamus at 37 MBq, iv administered 5 mins post N-(3-(difluoromethoxy)phenyl)-2-picolinamide hydrochloride challenge measured after 20 mins by PET imaging analysis; assay type: ADME, organism-based; conditions: in vivo; method in brief: as §2
[25] = test system: Striatum (Macaca mulatta); test: Drug uptake in rhesus monkey striatum at 189 MBq, iv after 3 mins by PET imaging analysis; conditions: in vivo, 0.05 h
[26] = Drug metabolism in iv dosed Sprague-Dawley rat blood after 5 mins; assay type: ADME, organism-based; conditions: read-out: Drug metabolism
[27] = test system: Striatum (Macaca mulatta); test: Drug uptake in rhesus monkey striatum at 189 MBq, iv after 40 mins by PET imaging analysis; conditions: in vivo
Hippocampus [28] = test: Drug uptake in Sprague-Dawley rat hippocampus at 37 MBq, iv administered 5 mins post MTEP.HCl challenge measured after 20 mins by PET imaging analysis; assay type: ADME, organism-based; conditions: in vivo; method in brief: as §2
[29] = Drug uptake in rhesus monkey cerebellum at 189 MBq, iv after 40 mins by PET imaging analysis; conditions: in vivo
[30] = test system: Thalamus (Macaca mulatta); test: Drug uptake in rhesus monkey thalamus at 189 MBq, iv after 40 mins by PET imaging analysis; conditions: in vivo
[31] = test system: Striatum (Macaca mulatta); test: Drug uptake in rhesus monkey striatum at 189 MBq, iv after 20 mins by PET imaging analysis; conditions: in vivo
Macaca mulatta = test: Drug uptake in rhesus monkey hippocampus at 189 MBq, iv after 40 mins by PET imaging analysis; conditions: in vivo
Hippocampus [32] = test: Drug uptake in Sprague-Dawley rat hippocampus at 37 MBq, iv after 20 mins by PET imaging analysis; assay type: ADME, organism-based; conditions: in vivo; method in brief: as §2
Cortex [33] = test: Drug uptake in Sprague-Dawley rat cortex at 37 MBq, iv administered 5 mins post N-(3-(difluoromethoxy)phenyl)-2-picolinamide hydrochloride challenge measured after 20 mins by PET imaging analysis; assay type: ADME, organism-based; conditions: in vivo; method in brief: as §2
Thalamus [34] = test: Drug uptake in Sprague-Dawley rat thalamus at 37 MBq, iv administered 5 mins post MTEP.HCl challenge measured after 20 mins by PET imaging analysis; assay type: ADME, organism-based; conditions: in vivo; method in brief: as §2
[35] = test system: Cerebellum (Macaca mulatta); test: Drug uptake in rhesus monkey cerebellum at 189 MBq, iv after 3 mins by PET imaging analysis; conditions: in vivo, 0.05 h
Brain [36] = test: Drug uptake in Sprague-Dawley rat whole brain at 37 MBq, iv administered 5 mins post N-(3-(difluoromethoxy)phenyl)-2-picolinamide hydrochloride challenge measured after 20 mins by PET imaging analysis; assay type: ADME, organism-based; conditions: in vivo; method in brief: as §2

Metabotropic glutamate receptor 4, sequence (P31423 whole entry): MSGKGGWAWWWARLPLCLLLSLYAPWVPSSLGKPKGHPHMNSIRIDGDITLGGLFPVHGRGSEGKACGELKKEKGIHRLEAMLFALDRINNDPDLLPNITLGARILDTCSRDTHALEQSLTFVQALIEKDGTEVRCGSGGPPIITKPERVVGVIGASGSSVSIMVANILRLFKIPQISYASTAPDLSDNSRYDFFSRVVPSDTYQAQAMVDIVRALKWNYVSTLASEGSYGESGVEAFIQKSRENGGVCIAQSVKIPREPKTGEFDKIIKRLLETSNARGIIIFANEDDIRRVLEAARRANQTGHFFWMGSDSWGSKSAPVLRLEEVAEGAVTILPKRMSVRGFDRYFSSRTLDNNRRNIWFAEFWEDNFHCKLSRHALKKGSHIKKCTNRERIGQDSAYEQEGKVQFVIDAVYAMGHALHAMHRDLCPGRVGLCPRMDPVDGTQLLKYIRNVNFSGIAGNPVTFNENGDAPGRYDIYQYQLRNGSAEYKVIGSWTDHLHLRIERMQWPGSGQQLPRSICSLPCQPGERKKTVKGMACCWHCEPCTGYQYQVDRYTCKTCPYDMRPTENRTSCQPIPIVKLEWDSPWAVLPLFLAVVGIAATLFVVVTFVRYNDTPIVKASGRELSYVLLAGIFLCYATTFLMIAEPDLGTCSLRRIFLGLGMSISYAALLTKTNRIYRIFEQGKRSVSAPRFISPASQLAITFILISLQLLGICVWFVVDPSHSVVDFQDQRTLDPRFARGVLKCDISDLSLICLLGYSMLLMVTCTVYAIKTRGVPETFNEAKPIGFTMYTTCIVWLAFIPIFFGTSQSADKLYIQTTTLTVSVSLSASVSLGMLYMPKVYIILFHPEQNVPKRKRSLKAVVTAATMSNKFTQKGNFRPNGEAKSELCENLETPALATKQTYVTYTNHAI
Metabotropic glutamate receptor 4 (Rattus norvegicus), sequence (P31423 whole entry): as above
Metabotropic glutamate receptor 5 (Homo sapiens), sequence (P41594 21-1212 limits assumed): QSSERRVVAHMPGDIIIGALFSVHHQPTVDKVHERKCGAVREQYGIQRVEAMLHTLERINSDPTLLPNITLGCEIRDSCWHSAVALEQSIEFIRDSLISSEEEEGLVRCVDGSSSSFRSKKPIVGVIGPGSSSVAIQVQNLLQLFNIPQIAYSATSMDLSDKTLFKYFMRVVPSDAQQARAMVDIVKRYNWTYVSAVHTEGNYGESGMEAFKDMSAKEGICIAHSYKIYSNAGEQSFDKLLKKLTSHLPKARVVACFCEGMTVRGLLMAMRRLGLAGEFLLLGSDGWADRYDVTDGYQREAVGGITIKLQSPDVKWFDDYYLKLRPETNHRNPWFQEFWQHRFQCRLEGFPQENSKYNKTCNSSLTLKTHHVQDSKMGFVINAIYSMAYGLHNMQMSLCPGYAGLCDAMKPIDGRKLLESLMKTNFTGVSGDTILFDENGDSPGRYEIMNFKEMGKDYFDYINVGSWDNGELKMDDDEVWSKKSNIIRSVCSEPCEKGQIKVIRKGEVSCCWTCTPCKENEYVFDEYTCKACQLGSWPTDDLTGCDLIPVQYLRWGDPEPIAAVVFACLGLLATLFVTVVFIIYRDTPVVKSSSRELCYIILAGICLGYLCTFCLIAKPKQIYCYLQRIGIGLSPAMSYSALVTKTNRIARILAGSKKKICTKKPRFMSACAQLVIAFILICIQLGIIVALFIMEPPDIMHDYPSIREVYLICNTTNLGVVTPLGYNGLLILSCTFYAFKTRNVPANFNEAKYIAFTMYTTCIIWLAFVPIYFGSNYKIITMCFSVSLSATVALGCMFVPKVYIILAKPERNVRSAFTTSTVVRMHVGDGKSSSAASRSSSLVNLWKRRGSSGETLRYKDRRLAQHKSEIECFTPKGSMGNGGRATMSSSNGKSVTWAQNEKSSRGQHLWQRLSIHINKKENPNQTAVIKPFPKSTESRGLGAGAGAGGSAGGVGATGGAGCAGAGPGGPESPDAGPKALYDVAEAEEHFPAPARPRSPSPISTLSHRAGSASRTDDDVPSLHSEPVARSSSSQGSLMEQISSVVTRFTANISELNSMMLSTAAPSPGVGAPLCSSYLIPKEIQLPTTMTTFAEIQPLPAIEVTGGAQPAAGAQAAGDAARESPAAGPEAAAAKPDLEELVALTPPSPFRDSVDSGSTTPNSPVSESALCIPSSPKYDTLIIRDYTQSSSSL
Metabotropic glutamate receptor 8 (Homo sapiens), sequence (O00222 whole entry): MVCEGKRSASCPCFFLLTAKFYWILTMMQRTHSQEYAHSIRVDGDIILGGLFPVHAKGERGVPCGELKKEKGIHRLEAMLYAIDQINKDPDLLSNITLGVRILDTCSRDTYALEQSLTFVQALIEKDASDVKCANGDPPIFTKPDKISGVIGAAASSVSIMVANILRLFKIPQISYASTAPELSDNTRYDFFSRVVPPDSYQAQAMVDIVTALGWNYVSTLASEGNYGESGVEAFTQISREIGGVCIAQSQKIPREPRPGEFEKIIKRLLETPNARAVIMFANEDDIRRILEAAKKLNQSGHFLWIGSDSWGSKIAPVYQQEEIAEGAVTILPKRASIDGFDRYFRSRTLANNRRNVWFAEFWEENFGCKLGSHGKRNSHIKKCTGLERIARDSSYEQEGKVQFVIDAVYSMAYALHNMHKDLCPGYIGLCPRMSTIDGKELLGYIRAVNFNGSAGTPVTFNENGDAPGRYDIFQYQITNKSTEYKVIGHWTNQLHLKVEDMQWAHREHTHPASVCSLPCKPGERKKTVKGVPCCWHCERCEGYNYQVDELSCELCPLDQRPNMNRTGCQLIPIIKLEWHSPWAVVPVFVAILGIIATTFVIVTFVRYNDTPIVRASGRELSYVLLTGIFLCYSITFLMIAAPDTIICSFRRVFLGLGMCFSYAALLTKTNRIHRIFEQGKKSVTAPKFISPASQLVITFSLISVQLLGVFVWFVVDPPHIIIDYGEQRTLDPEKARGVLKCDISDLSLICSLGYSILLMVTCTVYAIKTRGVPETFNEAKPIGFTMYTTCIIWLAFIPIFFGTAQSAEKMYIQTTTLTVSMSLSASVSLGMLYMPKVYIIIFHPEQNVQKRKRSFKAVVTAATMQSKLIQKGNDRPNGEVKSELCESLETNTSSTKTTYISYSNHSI
Metabotropic glutamate receptor 1 (Homo sapiens), sequence (Q13255 19-1194 limits assumed): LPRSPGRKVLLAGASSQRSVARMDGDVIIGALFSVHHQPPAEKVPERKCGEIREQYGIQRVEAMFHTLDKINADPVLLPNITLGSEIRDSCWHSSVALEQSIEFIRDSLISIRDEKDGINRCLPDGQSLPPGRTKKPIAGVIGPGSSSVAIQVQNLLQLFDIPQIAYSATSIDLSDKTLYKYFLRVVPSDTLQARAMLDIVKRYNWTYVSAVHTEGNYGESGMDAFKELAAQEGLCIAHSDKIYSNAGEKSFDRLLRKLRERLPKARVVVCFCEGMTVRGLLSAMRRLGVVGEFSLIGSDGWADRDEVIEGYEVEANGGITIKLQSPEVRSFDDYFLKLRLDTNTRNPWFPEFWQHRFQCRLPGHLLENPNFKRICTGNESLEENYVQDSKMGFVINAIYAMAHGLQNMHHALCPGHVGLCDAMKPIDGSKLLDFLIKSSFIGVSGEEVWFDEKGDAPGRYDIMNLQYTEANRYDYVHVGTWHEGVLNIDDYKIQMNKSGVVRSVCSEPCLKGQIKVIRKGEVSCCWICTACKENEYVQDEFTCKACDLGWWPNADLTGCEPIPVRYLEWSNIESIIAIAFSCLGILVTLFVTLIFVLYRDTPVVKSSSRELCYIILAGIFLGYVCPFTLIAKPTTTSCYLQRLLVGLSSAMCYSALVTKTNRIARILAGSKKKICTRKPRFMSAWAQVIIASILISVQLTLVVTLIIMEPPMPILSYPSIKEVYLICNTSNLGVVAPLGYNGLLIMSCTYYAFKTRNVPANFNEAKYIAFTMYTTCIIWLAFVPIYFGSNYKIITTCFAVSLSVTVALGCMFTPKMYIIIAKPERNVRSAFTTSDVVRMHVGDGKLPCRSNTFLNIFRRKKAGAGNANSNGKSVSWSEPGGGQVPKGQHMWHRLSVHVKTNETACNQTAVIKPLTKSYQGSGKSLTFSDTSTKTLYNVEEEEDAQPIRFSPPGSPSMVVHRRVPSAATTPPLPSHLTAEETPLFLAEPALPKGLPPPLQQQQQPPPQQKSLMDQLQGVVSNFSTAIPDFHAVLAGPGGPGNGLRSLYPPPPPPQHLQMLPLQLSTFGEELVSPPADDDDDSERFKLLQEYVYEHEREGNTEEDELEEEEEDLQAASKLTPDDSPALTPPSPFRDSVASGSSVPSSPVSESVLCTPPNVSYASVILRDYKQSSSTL

In the case of `O=C(Nc1ccc(N2C(=O)c3cccc(F)c3C2=O)c(Cl)c1)c1ccccn1`, the inhibition [1] is reported as 99.4%, the Activity [2] is reported as “Active” and the IC50 ([3]; read-out: IC50) is reported as 0.0051 µM. For the same compound, the Activity [4] was “Active” and the Activity [5] was “Active”.
With `O=C(Nc1ccc(N2C(=O)c3cccc([18F])c3C2=O)c(Cl)c1)c1ccccn1` the Drug uptake [6] was 50%, the Drug uptake (Cerebellum [7]) was “Active” and the Drug uptake (Striatum [8]) was “Active”. For the same compound, the Drug uptake (Cortex [9]) was “Active”, the Drug uptake [10] was “Active” and the Drug uptake (Thalamus [11]) was “Active”. For the same compound, the Drug uptake [12] was “Active”, the Drug uptake (Brain [13]) was “Active” and the Stability [14] was “Unstable”. The Drug uptake (Brain [15]) was “Active”, the Drug uptake (Cortex [16]) was “Active” and the Drug uptake (Striatum [17]) was “Active”. For the same compound, the Drug uptake [18] was 50%, the Drug uptake [19] was 50% and the Drug uptake (Cerebellum [20]) was “Active”. The Drug uptake (Cerebellum [21]) was “Active”, the Drug uptake (Hippocampus [22]) was “Active” and the Drug uptake (Striatum [23]) was “Active”. The Drug uptake (Thalamus [24]) was “Active”, the Drug uptake [25] was “Active” and the metabolised at 5 min [26] was 90%. For the same compound, the Drug uptake [27] was “Active”, the Drug uptake (Hippocampus [28]) was “Active” and the Drug uptake [29] was “Active”. For the same compound, the Drug uptake [30] was “Active”, the Drug uptake [31] was 50% and the Drug uptake (Macaca mulatta) was “Active”. For the same compound, the Drug uptake (Hippocampus [32]) was “Active”, the Drug uptake (Cortex [33]) was “Active” and the Drug uptake (Thalamus [34]) was “Active”. For the same compound, the Drug uptake [35] was “Active” and the Drug uptake (Brain [36]) was “Active”.
`O=C(Nc1cccc(OC(F)F)c1)c1ccccn1` gave an inhibition [1] of 99.1%.
`Cc1cccc2c1C(=O)N(c1ccc(NC(=O)c3ccccn3)cc1Cl)C2=O` gave an inhibition [1] of 99.4% and an IC50 ([3]; read-out: IC50) of 0.0042 µM.
For `O=C(Nc1ccc(N2C(=O)c3cccc(Br)c3C2=O)c(Cl)c1)c1ccccn1`, the inhibition [1] was 96.6% and the IC50 ([3]; read-out: IC50) was 0.0118 µM.
With `O=C(Nc1ccc(N2C(=O)c3cccc(I)c3C2=O)c(Cl)c1)c1ccccn1` the inhibition [1] was 96%, the IC50 ([3]; read-out: IC50) was 0.0263 µM and the IC50 ([3]; read-out: pIC50 (converted)) was 0.0295 µM.
`COc1cc(NC(=O)c2ccccn2)ccc1Cl` showed an inhibition [1] of 100%.
